From ChEMBL document CHEMBL5678808, “Human target validation of phosphoinositide 3-kinase (PI3K)β: effects on platelets and insulin sensitivity, using AZD6482 a novel PI3Kβ inhibitor” (J Thromb Haemost, 2012) come the findings set out here.

Series [1] addresses DNA-dependent protein kinase catalytic subunit (Homo sapiens, UniProt P78527). Description: Inhibition of human DNA-PK assessed as reduction in protein phosphorylation by ELISA. Summed up:
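Recombinant human DNA-PK was tested in a functional assay, with substrate protein phosphorylation read by ELISA. IC50 is reported as mean ± SEM, with the number of determinations given.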
On the technique in general: In an ELISA, binding on a coated surface is turned into a signal by an enzyme label.

Series [2] deals with Serine/threonine-protein kinase Chk1 (Homo sapiens, UniProt O14757). Kind of series: Inhibition of human CHK1.
Serine/threonine-protein kinase Chk1, sequence (O14757 whole entry): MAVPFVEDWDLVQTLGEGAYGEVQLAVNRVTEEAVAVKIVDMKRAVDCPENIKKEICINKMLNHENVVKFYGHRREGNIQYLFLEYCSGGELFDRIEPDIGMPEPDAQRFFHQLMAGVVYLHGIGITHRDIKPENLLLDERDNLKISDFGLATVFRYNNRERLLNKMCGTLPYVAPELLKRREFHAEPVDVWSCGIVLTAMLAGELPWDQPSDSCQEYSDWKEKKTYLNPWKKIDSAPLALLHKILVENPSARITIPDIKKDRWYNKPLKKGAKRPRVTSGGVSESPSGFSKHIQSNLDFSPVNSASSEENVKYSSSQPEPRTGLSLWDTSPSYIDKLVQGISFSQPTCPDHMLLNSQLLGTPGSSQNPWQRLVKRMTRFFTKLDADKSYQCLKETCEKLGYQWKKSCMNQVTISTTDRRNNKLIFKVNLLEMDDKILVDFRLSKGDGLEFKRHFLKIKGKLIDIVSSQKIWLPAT
The target in series [3] is Cyclin-dependent kinase 2/cyclin E1 (Homo sapiens, UniProt P24941). Kind of series: Inhibition of human CDK2/Cyclin E. The series is classed as protein-complex assay.
Series [4] has as its target Serine/threonine-protein kinase pim-1 (Homo sapiens) (UniProt P11309). Description: Inhibition of human PIM1 at 10 uM relative to control.
Series [5] deals with Serine/threonine-protein kinase PAK 5 (Homo sapiens) (UniProt Q9P286). Description: Inhibition of human PAK5 at 10 uM relative to control.
Serine/threonine-protein kinase PAK 5 (Homo sapiens), sequence (Q9P286 whole entry, looked up): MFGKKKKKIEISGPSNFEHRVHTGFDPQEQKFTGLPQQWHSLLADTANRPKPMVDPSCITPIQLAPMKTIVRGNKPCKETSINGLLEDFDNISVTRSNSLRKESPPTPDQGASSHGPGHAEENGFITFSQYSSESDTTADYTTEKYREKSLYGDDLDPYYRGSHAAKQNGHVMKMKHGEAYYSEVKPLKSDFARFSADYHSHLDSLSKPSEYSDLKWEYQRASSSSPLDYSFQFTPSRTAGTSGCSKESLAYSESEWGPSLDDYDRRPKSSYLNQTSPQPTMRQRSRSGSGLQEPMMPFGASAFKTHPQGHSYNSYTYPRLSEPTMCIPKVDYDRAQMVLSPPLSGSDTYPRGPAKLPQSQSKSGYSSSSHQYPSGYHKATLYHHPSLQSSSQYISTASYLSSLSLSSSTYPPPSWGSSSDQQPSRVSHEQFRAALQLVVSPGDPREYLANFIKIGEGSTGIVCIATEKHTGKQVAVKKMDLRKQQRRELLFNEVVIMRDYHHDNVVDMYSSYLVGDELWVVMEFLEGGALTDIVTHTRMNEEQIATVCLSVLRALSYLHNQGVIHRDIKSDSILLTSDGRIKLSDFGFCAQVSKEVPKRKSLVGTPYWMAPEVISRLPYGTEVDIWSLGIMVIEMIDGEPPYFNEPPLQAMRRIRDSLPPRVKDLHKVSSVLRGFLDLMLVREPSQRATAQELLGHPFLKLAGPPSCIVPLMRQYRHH
For series [6], the target named is cAMP-dependent protein kinase (PKA) (Homo sapiens) (UniProt P22694+P17612+P22612). Kind of series: Inhibition of PKA (unknown origin) at 10 uM relative to control. The series is classed as protein assay.
Series [7] deals with MAP kinase-interacting serine/threonine-protein kinase 1 (Homo sapiens) (UniProt Q9BUB5). Kind of series: Inhibition of human MNK1 at 10 uM relative to control.
MAP kinase-interacting serine/threonine-protein kinase 1 (Homo sapiens), sequence (Q9BUB5 whole entry, looked up): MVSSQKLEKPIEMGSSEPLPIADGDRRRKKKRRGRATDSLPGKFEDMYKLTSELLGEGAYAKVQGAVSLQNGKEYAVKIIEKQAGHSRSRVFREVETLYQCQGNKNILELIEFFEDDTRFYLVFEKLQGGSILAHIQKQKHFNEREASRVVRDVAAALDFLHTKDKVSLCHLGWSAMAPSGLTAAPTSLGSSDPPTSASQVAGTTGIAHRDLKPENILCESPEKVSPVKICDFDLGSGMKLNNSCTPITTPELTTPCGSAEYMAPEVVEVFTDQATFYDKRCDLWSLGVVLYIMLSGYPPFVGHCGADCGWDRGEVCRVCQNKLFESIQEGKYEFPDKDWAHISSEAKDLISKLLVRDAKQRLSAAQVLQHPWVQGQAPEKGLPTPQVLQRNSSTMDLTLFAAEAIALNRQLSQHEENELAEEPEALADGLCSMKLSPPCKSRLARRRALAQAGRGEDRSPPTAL
Series [8] has as its target Eukaryotic elongation factor 2 kinase (Homo sapiens) (UniProt O00418). Kind of series: Inhibition of human EF2K at 10 uM relative to control.
The target in series [9] is Serine/threonine-protein kinase PAK 4 (Homo sapiens) (UniProt O96013). Description: Inhibition of human PAK4 at 10 uM relative to control.
Serine/threonine-protein kinase PAK 4 (Homo sapiens), sequence (O96013 whole entry, looked up): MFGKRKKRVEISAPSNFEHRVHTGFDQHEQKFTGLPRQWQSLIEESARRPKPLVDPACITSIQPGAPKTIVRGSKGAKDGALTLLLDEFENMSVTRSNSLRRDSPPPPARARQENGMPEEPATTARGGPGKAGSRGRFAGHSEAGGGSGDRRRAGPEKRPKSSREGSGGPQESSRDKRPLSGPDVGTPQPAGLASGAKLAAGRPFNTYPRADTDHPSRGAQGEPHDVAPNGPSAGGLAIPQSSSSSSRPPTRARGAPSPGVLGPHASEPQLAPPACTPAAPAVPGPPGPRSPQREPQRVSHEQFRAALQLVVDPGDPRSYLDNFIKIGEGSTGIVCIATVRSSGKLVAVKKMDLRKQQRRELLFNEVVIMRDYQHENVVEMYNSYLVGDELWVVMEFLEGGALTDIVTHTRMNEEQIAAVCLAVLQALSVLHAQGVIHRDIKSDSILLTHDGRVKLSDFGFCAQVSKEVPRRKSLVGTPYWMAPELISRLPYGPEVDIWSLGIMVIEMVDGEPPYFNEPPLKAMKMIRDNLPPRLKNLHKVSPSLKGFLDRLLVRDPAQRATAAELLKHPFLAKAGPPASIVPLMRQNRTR
The target in series [10] is Protein kinase C zeta type (Homo sapiens) (UniProt Q05513). Description: Inhibition of human PKCz at 10 uM relative to control.
Protein kinase C zeta type (Homo sapiens), sequence (Q05513 whole entry): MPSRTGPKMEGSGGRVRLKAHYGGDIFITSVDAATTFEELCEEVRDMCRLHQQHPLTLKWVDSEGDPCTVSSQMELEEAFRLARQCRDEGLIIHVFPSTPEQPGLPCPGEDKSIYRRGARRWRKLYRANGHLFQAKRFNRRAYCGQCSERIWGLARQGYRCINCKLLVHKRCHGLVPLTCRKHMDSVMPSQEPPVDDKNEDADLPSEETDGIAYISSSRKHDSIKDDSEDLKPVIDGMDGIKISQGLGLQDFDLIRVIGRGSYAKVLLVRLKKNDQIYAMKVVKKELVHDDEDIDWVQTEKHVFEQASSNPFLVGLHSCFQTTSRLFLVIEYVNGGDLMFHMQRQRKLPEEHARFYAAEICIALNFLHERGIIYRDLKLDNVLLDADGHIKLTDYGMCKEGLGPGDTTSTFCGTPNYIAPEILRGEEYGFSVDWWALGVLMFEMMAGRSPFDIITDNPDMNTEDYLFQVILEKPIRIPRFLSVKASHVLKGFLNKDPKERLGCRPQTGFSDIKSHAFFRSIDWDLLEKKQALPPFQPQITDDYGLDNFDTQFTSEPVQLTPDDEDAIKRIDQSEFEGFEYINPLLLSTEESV
Series [11] has as its target Dual specificity tyrosine-phosphorylation-regulated kinase 2 (Homo sapiens) (UniProt Q92630). Kind of series: Inhibition of human DYRK2 at 10 uM relative to control.
The target of series [12] is Mitogen-activated protein kinase 12 (Homo sapiens) (UniProt P53778). Description: Inhibition of human MAPK12 at 10 uM relative to control.
Mitogen-activated protein kinase 12 (Homo sapiens), sequence (P53778 whole entry, the tested form may be a part): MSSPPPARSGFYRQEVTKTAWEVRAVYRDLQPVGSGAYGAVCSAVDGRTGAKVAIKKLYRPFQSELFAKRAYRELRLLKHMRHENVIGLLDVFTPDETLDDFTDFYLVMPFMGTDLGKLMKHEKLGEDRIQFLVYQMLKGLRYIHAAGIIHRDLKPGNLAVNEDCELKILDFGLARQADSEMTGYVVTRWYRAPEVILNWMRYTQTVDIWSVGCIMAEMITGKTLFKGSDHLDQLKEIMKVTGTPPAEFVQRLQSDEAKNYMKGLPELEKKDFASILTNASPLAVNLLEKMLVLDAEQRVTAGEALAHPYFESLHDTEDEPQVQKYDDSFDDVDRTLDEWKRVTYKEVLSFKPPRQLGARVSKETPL
Series [13] relates to Rattus norvegicus. Kind of series: Insulin sensitizing activity in Sprague-Dawley rat hyperinsulinemic-euglycemic glucose clamp model assessed as glucose infusion rate required to maintain euglycemia during infusion of human insulin at 1000 ug/kg/min, iv for 2 mins followed by 50 ug/kg/min, iv for 28 mins measured during clamp 1 (reference value: 124 +/- 4 umol/min/kg). The conditions noted are these: time 30 min, 0.5 h. It counts as functional. The method in brief:
(§1)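 Anesthetized rats; hyperinsulinemic–euglycemic clamp with human insulin infused. A baseline clamp (Clamp1) was followed by a second clamp (Clamp2) with vehicle or drug i.v. The drug was given as a low dose (1000 μg kg−1 + 50 μg kg min−1) or a high dose (6000 μg kg−1 + 300 μg kg min−1). Steady-state glucose infusion rate for euglycemia was recorded, with plasma glucose, human insulin and total insulin; mean ± SEM, n = 4–5/group.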

For series [14], the system named is Rattus norvegicus. Description: Insulin sensitizing activity in Sprague-Dawley rat hyperinsulinemic-euglycemic glucose clamp model assessed as glucose infusion rate required to maintain euglycemia during infusion of human insulin at 1000 ug/kg/min, iv for 2 mins followed by 50 ug/kg/min, iv for 28 mins measured during clamp 2 (reference value: 138 +/- 4 umol/min/kg). It counts as functional. As to conditions: time 30 min, 0.5 h. The method in brief: as §1

The subject of series [15] is Rattus norvegicus. Description: Insulin sensitizing activity in Sprague-Dawley rat hyperinsulinemic-euglycemic glucose clamp model assessed as glucose infusion rate required to maintain euglycemia during infusion of human insulin at 6000 ug/kg/min, iv for 2 mins followed by 300 ug/kg/min, iv for 28 mins measured during clamp 2 (reference value: 138 +/- 4 umol/min/kg). As to conditions: time 30 min, 0.5 h. It counts as functional. Summed up:
as §1

Series [16] can be described thus: Plasma concentration in Sprague-Dawley rat hyperinsulinemic-euglycemic glucose clamp model at […], iv for 2 mins followed by 50 ug/kg/min, iv for 28 mins. As to conditions: time 30 min. It counts as ADME, organism-based. Summed up:
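Plasma drug levels were sampled during the drug-infusion clamp period (Clamp2) in anesthetized rats under a human-insulin hyperinsulinemic–euglycemic clamp. I.v. regimens were 1000 μg kg−1 + 50 μg kg min−1 or 6000 μg kg−1 + 300 μg kg min−1; mean ± SEM, n = 4–5/group.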

The subject of series [17] is Rattus norvegicus. Kind of series: Insulin sensitizing activity in Sprague-Dawley rat hyperinsulinemic-euglycemic glucose clamp model assessed as glucose level during infusion of human insulin at 1000 ug/kg/min, iv for 2 mins followed by 50 ug/kg/min, iv for 28 mins measured during clamp 2 by colorimetry (reference value: 8.1 +/- 0.7 mM). As to conditions: time 30 min, 0.5 h. It counts as functional. The method in brief:
as §1

Series [18] deals with Rattus norvegicus. Kind of series: Insulin sensitizing activity in Sprague-Dawley rat hyperinsulinemic-euglycemic glucose clamp model assessed as total insulin level during infusion of human insulin at 6000 ug/kg/min, iv for 2 mins followed by 300 ug/kg/min, iv for 28 mins measured during clamp 1 (reference value: 2.2 +/- 0.1 nM). It counts as functional. The conditions noted are these: time 30 min, 0.5 h. The method in brief: as §1

A short description of series [19]: Toxicity in Sprague-Dawley rat assessed as change in heart rate at 6000 ug/kg, iv for 2 mins followed by 300 ug/kg/min, iv for 28 mins. As to conditions: in vivo, 6 mg/kg, 0.5 h, time 30 min. The series is classed as organism-based. Summed up:
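Overnight-fasted anesthetized rats got three consecutive escalating i.v. doses over 30 min each (n = 4/group). Heart rate and blood pressure were followed alongside end-of-interval blood samples for plasma drug exposure, glucose and insulin (relative HOMA index experiments).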

The nature of series [20]: Toxicity in Sprague-Dawley rat hyperinsulinemic-euglycemic glucose clamp model assessed as increase in blood pressure at 1000 ug/kg/min, iv for 2 mins followed by 50 ug/kg/min, iv for 28 mins. As to conditions: in vivo, 0.5 h, time 30 min. It counts as organism-based. Summed up:
(§2)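 Anesthetized rats underwent two consecutive hyperinsulinemic–euglycemic clamps with human insulin infusion: a baseline Clamp1, then Clamp2 with vehicle or AZD6482 i.v. (n = 4–5/group). Blood pressure and heart rate were followed during control periods and after drug administration. Steady-state glucose infusion rate maintained euglycemia.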

Series [21] is described as follows: Toxicity in Sprague-Dawley rat hyperinsulinemic-euglycemic glucose clamp model assessed as increase in blood pressure at 6000 ug/kg/min, iv for 2 mins followed by 300 ug/kg/min, iv for 28 mins. The series is classed as organism-based. As to conditions: in vivo, 0.5 h, time 30 min. The method in brief:
as §2

The nature of series [22]: Toxicity in Sprague-Dawley rat hyperinsulinemic-euglycemic glucose clamp model assessed as change in heart rate at 1000 ug/kg/min, iv for 2 mins followed by 50 ug/kg/min, iv for 28 mins. The series is classed as organism-based. As to conditions: in vivo, 0.5 h, time 30 min. The method in brief: as §2
A short description of series [23]: Clearance in human at 0.9 to 455.8 mg, iv administered for 3 hrs via infusion by LC-MS/MS analysis. The conditions noted are these: in vivo, dose 0.9-455.8 mg. It counts as ADME, organism-based. The method in brief: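 Randomized, double-blind, placebo-controlled single ascending-dose study in healthy male volunteers aged 18–36. Each subject received a 3-h i.v. infusion (0.9–455.8 mg). Plasma levels were measured by protein precipitation and LC-MS/MS (LLOQ 0.005 μm), with non-compartmental PK analysis. Half-life was calculated only for the four highest dose groups. The 3-h sample was taken as Css.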

The IC50 is the concentration that gives 50% inhibition. As a reminder, the inhibition is the drop in the measured response relative to a control, in per cent. As usually defined, the clearance is the rate of elimination divided by the concentration.

Some results are limits rather than exact numbers.

Dual specificity tyrosine-phosphorylation-regulated kinase 2 (Homo sapiens), sequence (Q92630 whole entry): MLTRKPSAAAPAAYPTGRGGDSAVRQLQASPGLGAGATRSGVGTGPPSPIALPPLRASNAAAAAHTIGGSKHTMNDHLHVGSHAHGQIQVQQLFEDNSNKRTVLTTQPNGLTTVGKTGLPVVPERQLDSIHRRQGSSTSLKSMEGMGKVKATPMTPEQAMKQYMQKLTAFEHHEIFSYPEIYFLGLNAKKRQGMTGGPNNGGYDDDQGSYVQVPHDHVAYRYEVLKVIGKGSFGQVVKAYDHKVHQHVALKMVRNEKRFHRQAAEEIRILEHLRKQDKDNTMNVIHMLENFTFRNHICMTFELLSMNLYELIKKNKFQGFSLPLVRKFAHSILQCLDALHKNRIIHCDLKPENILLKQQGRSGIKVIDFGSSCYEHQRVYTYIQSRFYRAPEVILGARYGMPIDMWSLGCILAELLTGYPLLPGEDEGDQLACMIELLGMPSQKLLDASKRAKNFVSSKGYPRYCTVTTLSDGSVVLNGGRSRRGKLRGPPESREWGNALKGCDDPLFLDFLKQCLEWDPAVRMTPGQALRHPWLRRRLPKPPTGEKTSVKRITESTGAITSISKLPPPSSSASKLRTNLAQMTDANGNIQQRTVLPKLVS
Eukaryotic elongation factor 2 kinase (Homo sapiens), sequence (O00418 whole entry): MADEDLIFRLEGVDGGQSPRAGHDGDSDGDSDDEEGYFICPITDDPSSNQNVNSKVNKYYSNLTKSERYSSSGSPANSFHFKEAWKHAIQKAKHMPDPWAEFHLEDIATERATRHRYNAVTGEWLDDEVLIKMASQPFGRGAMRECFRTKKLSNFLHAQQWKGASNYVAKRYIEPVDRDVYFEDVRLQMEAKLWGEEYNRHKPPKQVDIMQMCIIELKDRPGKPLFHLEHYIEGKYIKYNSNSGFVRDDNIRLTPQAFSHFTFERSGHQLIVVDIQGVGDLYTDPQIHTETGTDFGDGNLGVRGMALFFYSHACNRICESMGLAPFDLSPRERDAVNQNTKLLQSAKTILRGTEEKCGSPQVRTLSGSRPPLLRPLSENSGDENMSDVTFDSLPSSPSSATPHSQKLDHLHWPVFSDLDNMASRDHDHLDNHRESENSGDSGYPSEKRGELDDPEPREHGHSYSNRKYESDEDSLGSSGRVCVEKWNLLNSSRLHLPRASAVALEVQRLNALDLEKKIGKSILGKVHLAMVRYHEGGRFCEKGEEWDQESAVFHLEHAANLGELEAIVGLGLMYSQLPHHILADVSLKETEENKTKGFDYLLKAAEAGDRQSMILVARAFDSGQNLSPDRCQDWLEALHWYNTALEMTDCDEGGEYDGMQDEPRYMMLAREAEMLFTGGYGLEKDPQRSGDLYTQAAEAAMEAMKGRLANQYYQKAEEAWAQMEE
Serine/threonine-protein kinase pim-1 (Homo sapiens), sequence (P11309 whole entry, looked up): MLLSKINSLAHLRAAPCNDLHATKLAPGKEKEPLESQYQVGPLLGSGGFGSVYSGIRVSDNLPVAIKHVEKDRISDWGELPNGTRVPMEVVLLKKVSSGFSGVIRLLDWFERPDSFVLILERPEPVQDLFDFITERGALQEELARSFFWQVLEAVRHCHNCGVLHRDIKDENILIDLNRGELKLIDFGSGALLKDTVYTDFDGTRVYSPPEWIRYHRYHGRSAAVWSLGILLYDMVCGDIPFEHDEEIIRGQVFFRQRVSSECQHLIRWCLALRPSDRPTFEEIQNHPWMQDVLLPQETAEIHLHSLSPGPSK

On to `Cc1cc([C@@H](C)Nc2ccccc2C(=O)O)c2nc(N3CCOCC3)cc(=O)n2c1` [AZD-6482], for which the figures for the IC50 in series [1], in [2] and in series [3] were 0.42 µM, over 1000 µM and over 1000 µM, respectively. The inhibition in [4] was 24%; in series [5], 21%; in series [6], -7.5%; in series [7], -9.8%; in [8] it was 7.6%; in [9], -6.4%. Besides, the results for the inhibition in [10], in series [11] and in series [12] were 13%, 18% and 3.4%, respectively. Further, the Activity was 105 µmol/min/kg in the series with Rattus norvegicus [13]; 107 µmol/min/kg in the series with Rattus norvegicus [14]; 38 µmol/min/kg in the series on Rattus norvegicus [15]; 7.2 mM with Rattus norvegicus [17]; 2.3 nM in the series on Rattus norvegicus [18]; “Non-Toxic” in series [19]. Also, the figures for the Activity in series [20], in [21] and in series [22] were 6 mmHg, 15 mmHg and “Non-Toxic”, respectively. In [16], this compound had a concentration at 0.5 h of 2300 nM. For the same compound, the clearance in series [23] was 1180 mL/min.
